Assay [1] addresses Histamine H1 receptor (Cavia porcellus) (UniProt P31389). Briefly: Histamine induced lethality, at 30-min pretreatment time of 3 mg/kg i.p. in guinea pigs. Further details: dose 3 mg/kg. Format: functional, organism-based. The settings on record: at 3 mg/kg.
The subject of assay [2] is Cavia porcellus. The assay can be described thus: Histamine induced lethality, at 30-min pretreatment time when 30 mg/kg compound was administered intra peritoneallyn guinea pigs. Format: functional.
The test system of assay [3] is Felis catus. The assay can be described thus: The compound dose required to elicit marked cortical slowing and spindling, when administarted intra venously in cats. Format: functional. The gist of the method:
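Cats given test compound iv (0.001-20 mg/kg), with spontaneous EEG inspected after each dose for cortical slowing, synchrony and spindle-type activity. The sedative dose was the one producing marked slowing and spindling (synchrony). Values are mean ± SD over the number of experiments per compound.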

The subject of assay [4] is Felis catus. Briefly: The compound dose required for 50% block of H1 histamine activity, when administarted intra venously in cats. The format is functional. In a few lines:
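Cats given test compound iv (0.001-20 mg/kg), with blood pressure recorded continuously. Histamine 0.5 μg/kg iv was given to induce hypotension, before and 5, 10 and 20 min after each dose. The antihistaminic dose was the one inhibiting the histamine response by >50%. Values are mean ± SD over the number of experiments per compound.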

For assay [5], the system named is Cavia porcellus. Briefly: Histamine induced lethality, at 30-min pretreatment time when 30 mg/kg compound was administered intra peritoneally in guinea pigs. Format: functional.
For assay [6], the system named is Cavia porcellus. Briefly: Histamine induced lethality, at 30-min pretreatment time when 3 mg/kg compound was administered intra peritoneally in guinea pigs. Format: functional.
The species named for assay [7] is Cavia porcellus. Briefly: Effective dose that protects guinea pigs against histamine induced lethality, at 1 hour pretreatment time. Format: functional. In a few lines:
(§1)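 Survival at 24 h after challenge was scored as protection. Groups of 5–10 animals per treatment; ED50 was calculated by the Litchfield–Wilcoxon method or by computer probit analysis.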

Assay [8] has as its target Histamine H1 receptor (Cavia porcellus) (UniProt P31389). Briefly: Histamine induced lethality, at 60-min pretreatment time of 0.1 mg/kg p.o. in guinea pigs. The format is functional, organism-based. Also noted: dose 0.1 mg/kg. The settings on record: at 0.1 mg/kg.
The species entered for assay [9] is Cavia porcellus. Briefly: Effective dose that protects guinea pigs against histamine induced lethality at 6 hours pretreatment time. The format is functional. In a few lines:
as §1

The subject of assay [10] is Cavia porcellus. The assay can be described thus: Histamine induced lethality, at 60-min pretreatment time when 3 mg/kg compound was administered perorally in guinea pigs. Format: functional. The settings on record: route oral.
Assay [11] relates to Cavia porcellus. The assay can be described thus: Histamine induced lethality, at 60-min pretreatment time when 30 mg/kg compound was administered perorally in guinea pigs. Format: functional. As to conditions: route oral.
The test system of assay [12] is Cavia porcellus. Briefly: Histamine induced lethality, at 30-min pretreatment time when 1 mg/kg compound was administered intra peritoneally in guinea pigs. The format is functional.
The subject of assay [13] is Cavia porcellus. Briefly: Histamine induced lethality, at 60-min pretreatment time when 0.1 mg/kg compound was administered perorally in guinea pigs. The format is functional. The settings on record: route oral.
Assay [14] relates to Cavia porcellus. Briefly: Histamine induced lethality, at 30-min pretreatment time when 1 mg/kg compound was administered perorally in guinea pigs. Format: functional. The settings on record: route oral.
The test system of assay [15] is Cavia porcellus. Briefly: Histamine induced lethality, at 60-min pretreatment time when 1 mg/kg compound was administered perorally in guinea pigs. The settings on record: route oral. Format: functional.
The test system of assay [16] is Cavia porcellus. The assay can be described thus: Histamine induced lethality, at 30-min pretreatment time when 0.3 mg/kg compound was administered intra peritoneally in guinea pigs. The format is functional.
Assay [17] deals with Cavia porcellus. The assay can be described thus: Histamine induced lethality, at 60-min pretreatment time when 0.3 mg/kg compound was administered perorally in guinea pigs. The settings on record: route oral. Format: functional.

Chain of Histamine H1 receptor (Cavia porcellus) (P31389 whole entry): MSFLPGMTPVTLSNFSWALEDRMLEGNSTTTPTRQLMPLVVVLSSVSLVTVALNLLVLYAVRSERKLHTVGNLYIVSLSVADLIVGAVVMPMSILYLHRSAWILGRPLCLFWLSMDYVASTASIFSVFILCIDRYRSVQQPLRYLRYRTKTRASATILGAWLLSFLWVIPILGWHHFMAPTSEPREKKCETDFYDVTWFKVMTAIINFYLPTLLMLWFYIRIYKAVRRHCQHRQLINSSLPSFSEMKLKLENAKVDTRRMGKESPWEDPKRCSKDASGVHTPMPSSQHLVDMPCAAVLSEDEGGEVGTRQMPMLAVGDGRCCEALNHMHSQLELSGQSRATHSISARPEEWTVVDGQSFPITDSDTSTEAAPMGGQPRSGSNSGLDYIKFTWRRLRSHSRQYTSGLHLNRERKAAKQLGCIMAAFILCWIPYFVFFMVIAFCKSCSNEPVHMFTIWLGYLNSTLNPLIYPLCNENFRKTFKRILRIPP

As for `CN(C)CCC1CN(C)C(=O)c2cccnc2S1` (configuration not stated), the Survival in assay [1] is 0%. Further, in the assay with Cavia porcellus [2], the survival at 30 mg/kg stood at 67%.
Regarding `CCOC(=O)N1CCC(=C2c3ccc(Cl)cc3CCc3cccnc32)CC1` [LORATADINE], the Dose is 20 mg/kg in the assay with Felis catus [3] and 0.43 mg/kg with Felis catus [4].
Consider `CN(C)CCC1CN(C)C(=S)c2ccc3ccccc3c2O1` (configuration not stated), for which, in the assay with Cavia porcellus [5], the survival at 30 mg/kg was 100%. Also, the survival at 3 mg/kg in the assay on Cavia porcellus [6] was found to be 33%.
One may read the ED50 as the midpoint of the dose-response relation. On to `CN1CC(CCN2CCC2)Oc2ncc(Cl)cc2C1=S` (configuration not stated), for which the ED50 in the assay filed under Cavia porcellus [7] and in the assay listed under Cavia porcellus [9] was 0.02 mg/kg each time. Besides, the Dose in the assay on Felis catus [3] is greater than 20 mg/kg; in the assay with Felis catus [4] it was 0.005 mg/kg. Also, in assay [8], the Survival turned out to be 100%.
In the case of `CNCCC1CN(C)C(=S)c2cccnc2O1` (configuration not stated), in the assay on Cavia porcellus [10], the survival at 3 mg/kg was 0%. For the same molecule, the Dose in the assay on Felis catus [3] was greater than 20 mg/kg. In the assay with Cavia porcellus [11], the survival at 30 mg/kg is 100%.
Take `CN(C)CCC1CN(C)C(=O)c2cnccc2O1` (configuration not stated): the Survival in assay [1] is 67%. In addition, the survival at 30 mg/kg with Cavia porcellus [5] stood at 100%. In addition, the survival at 1 mg/kg in the assay with Cavia porcellus [12] came to 33%.
As to `CN(C)CCC1CN(C)C(=S)c2cccnc2S1` (configuration not stated), the survival at 30 mg/kg with Cavia porcellus [5] worked out at 100%. In addition, the survival at 3 mg/kg with Cavia porcellus [6] worked out at 0%.
As for `CN(C)CCC1CN(C)C(=S)c2ccccc2O1` (configuration not stated), the survival at 3 mg/kg with Cavia porcellus [10] is 0%. Also, the Dose in the assay with Felis catus [3] was greater than 20 mg/kg. Also, in the assay on Cavia porcellus [13], the survival at 0.1 mg/kg turned out to be 100%. In addition, the survival at 1 mg/kg with Cavia porcellus [14] came out at 50%; with Cavia porcellus [15] it was 0%. In addition, the survival at 30 mg/kg in the assay with Cavia porcellus [11] amounted to 100%.
Consider `CN(C)CCC1CN(C)C(=S)c2cc3ccccc3cc2O1` (configuration not stated), for which, in assay [1], the Survival was found to be 67%. For the same molecule, the survival at 30 mg/kg with Cavia porcellus [5] turned out to be 100%. Further, the Dose in the assay on Felis catus [3] was greater than 20 mg/kg; in the assay with Felis catus [4], 0.5 mg/kg. In the assay on Cavia porcellus [16], the survival at 0.3 mg/kg worked out at 100%.
For `COc1ccc(CCN2CCC(Nc3nc4ccccc4n3Cc3ccc(F)cc3)CC2)cc1` [ASTEMIZOLE], the figures for the Dose with Felis catus [3] and with Felis catus [4] were 8 mg/kg and 0.43 mg/kg, respectively.
For the molecule `CCN(C)CCC1CN(C)C(=S)c2cccnc2O1` (configuration not stated), in the assay with Cavia porcellus [10], the survival at 3 mg/kg stood at 60%. Moreover, the survival at 30 mg/kg with Cavia porcellus [11] came to 100%. For the same molecule, in the assay on Cavia porcellus [15], the survival at 1 mg/kg amounted to 0%.
With `CN(C)CCC1CN(C)C(=S)c2ccc(Cl)cc2O1` (configuration not stated), in the assay on Cavia porcellus [17], the survival at 0.3 mg/kg is 0%. The survival at 3 mg/kg in the assay on Cavia porcellus [10] was found to be 100%. Further, the survival at 30 mg/kg in the assay with Cavia porcellus [11] worked out at 100%. For the same molecule, the survival at 1 mg/kg with Cavia porcellus [15] amounted to 0%.
`CN1CC(CCN2CCC2)Oc2ncc(Cl)cc2C1=O` (configuration not stated): the ED50 stood at 0.04 mg/kg in the assay listed under Cavia porcellus [7] and 0.8 mg/kg in the assay filed under Cavia porcellus [9]. Also, the Dose with Felis catus [3] was greater than 20 mg/kg; with Felis catus [4] it was 0.06 mg/kg. Moreover, in assay [8], the Survival was determined as 100%.
For the molecule `COc1ccc2c(c1)C(=S)N(C)CC(CCN(C)C)O2` (configuration not stated), in the assay on Cavia porcellus [10], the survival at 3 mg/kg came out at 0%. The survival at 30 mg/kg with Cavia porcellus [11] amounted to 100%.
Consider `CN(C)CCC1CN(C)C(=S)c2cnccc2O1` (configuration not stated), for which the Survival in assay [1] stood at 100%. The survival at 30 mg/kg in the assay on Cavia porcellus [5] is 100%. Further, in the assay with Cavia porcellus [12], the survival at 1 mg/kg was found to be 0%.
`CN(C)CCC1CN(C)C(=O)c2cc3ccccc3nc2O1` (configuration not stated): the Survival in assay [1] was found to be 100%. For the same molecule, in the assay with Cavia porcellus [12], the survival at 1 mg/kg is 0%.
Regarding `CN(C)CCC1CN(C)C(=S)c2cc(Cl)cnc2O1` (configuration not stated), the ED50 in the assay listed under Cavia porcellus [7] is 0.04 mg/kg; in the assay listed under Cavia porcellus [9], 0.6 mg/kg. Moreover, the Dose in the assay with Felis catus [3] was greater than 20 mg/kg; with Felis catus [4] it was 0.5 mg/kg. Further, the Survival in [8] was 100%.
Take `CN(C)CCC1CN(C)C(=S)c2cccnc2O1` (configuration not stated) [ROCASTINE]: the survival at 0.3 mg/kg with Cavia porcellus [17] came to 100%. Also, the ED50 in the assay listed under Cavia porcellus [7] was 0.12 mg/kg; in the assay filed under Cavia porcellus [9], 6 mg/kg. Besides, the Dose is greater than 20 mg/kg in the assay with Felis catus [3] and 0.5 mg/kg in the assay with Felis catus [4]. Moreover, the Survival in [8] is 50%.
In the case of `CN(C)CCC(c1ccc(Br)cc1)c1ccccn1` (configuration not stated) [BROMPHENIRAMINE], in the assay on Cavia porcellus [17], the survival at 0.3 mg/kg is 100%. Further, the ED50 amounted to 0.08 mg/kg in the assay listed under Cavia porcellus [7] and 2.5 mg/kg in the assay listed under Cavia porcellus [9]. The Dose worked out at 1.7 mg/kg in the assay on Felis catus [3] and 1.3 mg/kg in the assay on Felis catus [4]. Further, in [8], the Survival was determined as 40%.
`CN1CC(CCN2CCC2)Oc2ncccc2C1=O` (configuration not stated): the survival at 0.3 mg/kg with Cavia porcellus [17] was 100%. Also, the ED50 in the assay filed under Cavia porcellus [7] came out at 0.13 mg/kg; in the assay listed under Cavia porcellus [9] it was 6 mg/kg. Besides, the Dose in the assay with Felis catus [3] was greater than 20 mg/kg; in the assay on Felis catus [4], 0.6 mg/kg. The Survival in assay [8] worked out at 67%.
For the molecule `CN(C)CCOC(c1ccccc1)c1ccccc1` [DIPHENHYDRAMINE], the ED50 came out at 2.8 mg/kg in the assay filed under Cavia porcellus [7] and 38 mg/kg in the assay listed under Cavia porcellus [9]. Further, the survival at 3 mg/kg in the assay on Cavia porcellus [10] was 67%. Besides, the Dose was 0.6 mg/kg with Felis catus [3] and 0.75 mg/kg with Felis catus [4]. Besides, the survival at 1 mg/kg in the assay with Cavia porcellus [15] was found to be 33%.
Regarding `CN(C)CCC1CN(C)C(=S)c2cc(C(F)(F)F)ccc2O1` (configuration not stated), the survival at 3 mg/kg in the assay on Cavia porcellus [10] is 33%. Further, the survival at 30 mg/kg in the assay on Cavia porcellus [11] was determined as 100%.
For `CN1CC(CCN2CCCC2)Oc2ncccc2C1=S` (configuration not stated), the survival at 3 mg/kg with Cavia porcellus [10] was 80%. For the same molecule, the survival at 30 mg/kg in the assay on Cavia porcellus [11] stood at 67%.
`CN(C)CCC1CN(C)C(=S)c2cc(Br)ccc2O1` (configuration not stated): the survival at 3 mg/kg in the assay on Cavia porcellus [10] was determined as 67%. Moreover, in the assay on Cavia porcellus [11], the survival at 30 mg/kg worked out at 100%. In addition, the survival at 1 mg/kg in the assay with Cavia porcellus [15] amounted to 0%.

The record behind these values is ChEMBL document CHEMBL1124606, “Benzo- and pyrido-1,4-oxazepin-5-ones and -thiones: synthesis and structure-activity relationships of a new series of H1 antihistamines” (1989).
